In ChEMBL document CHEMBL3244050, “Synthesis and biological activity of beta-endorphin and analogues. Additional evidence for multiple opiate receptors” (J Med Chem, 1978):

Assays:
[1] = target: T1, Opioid receptor (Rattus norvegicus) (UniProt P33533+P34975+P33535); assay: Displacement of [3H]naloxone from opioid receptor in rat brain after 30 mins; assay type: tissue-based
In short: (§1)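 Rat brain homogenate (2-mL aliquots, ca. 1 mg wet weight) incubated with […] [3H]naloxone (25 Ci/mmol) for 30 min at 25 °C, with test peptides at three to five concentrations. Each concentration run as three separate sets of duplicates. ID50 taken from log-probit plots. The relative value is expressed against natural sheep beta-endorphin.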

[2] = target: T1, Opioid receptor (Rattus norvegicus); assay: Displacement of [3H]naloxone from opioid receptor in rat brain after 30 mins relative to natural sheep beta-endorphin; assay type: tissue-based; in short: as §1
[3] = target: T1, Opioid receptor (Rattus norvegicus); assay: Modulation of opioid receptor in rat vas deferens assessed as inhibition of electrically evoked contractions; assay type: tissue-based
In short: (§2)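 Rat vas deferens, electrically stimulated; depression of contractions recorded over five increasing concentrations. Each concentration is the mean from six different tissues. ID50 derived from log-probit plots. The relative value and ratio are expressed against natural sheep beta-endorphin.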

[4] = target: T1, Opioid receptor (Rattus norvegicus); assay: Modulation of opioid receptor in rat vas deferens assessed as inhibition of electrically evoked contractions relative to natural sheep beta-endorphin; assay type: tissue-based; design: scale not given: the % may be the effect or the level left; in short: as §2
Cavia porcellus [5] = organism: Cavia porcellus; assay: Modulation of opioid receptor in guinea pig ileum assessed as inhibition of electrically evoked contractions; assay type: tissue-based
In short: (§3)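 Guinea pig ileum, electrically stimulated; depression of contractions measured. Each tissue received increasing concentrations of only one compound, to avoid tachyphylaxis seen with repeat doses given 30 min apart. ID50 taken from log-probit plots of five increasing concentrations, each the mean from six tissues. The relative value is expressed against natural sheep beta-endorphin.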

Cavia porcellus [6] = organism: Cavia porcellus; assay: Modulation of opioid receptor in guinea pig ileum assessed as inhibition of electrically evoked contractions relative to natural sheep beta-endorphin; assay type: tissue-based; design: scale not given: the % may be the effect or the level left; in short: as §3
[7] = Retardation factor of the compound using 1-butanol-pyridine-0.6 M ammonium acetate in 0.1% aqueous acetic acid at ratio of 5:3:11 (v/v) as solvent system by partition chromatography; assay type: physicochemical; conditions: buffer
[8] = Retardation factor of the compound using 1-butanol-pyridine-acetic acid-water at ratio of 6.0:6.0:1.2:4.8 as solvent system by thin layer chromatography; assay type: physicochemical; conditions: buffer
[9] = Retardation factor of the compound using 1-butanol-acetic acid-water at ratio of 4:3:3 as solvent system by thin layer chromatography; assay type: physicochemical; conditions: buffer
[10] = Retardation factor of the compound measured at 400 V for 4 hrs by paper electrophoresis; assay type: physicochemical

Molecule | ID50 [1] [nM] | Activity [2] [%] | ID50 [3] [nM] | Activity [4] [%] | ID50 (Cavia porcellus [5]) [nM] | Activity (Cavia porcellus [6]) [%] | Rf [7] | Rf [8] | Rf [9] | Rf [10]
BETA-ENDORPHIN [listing 1 of 2 here] | 10 | 100 | 130 | 100 | 27 | 100 |  |  |  | 
CC[C@H](C)[C@H](NC(=O)[C@H](C)NC(=O)[C@H](CC(N)=O)NC(=O)[C@H](CCCCN)NC(=O)[C@H](Cc1ccccc1)NC(=O)[C@H](CC(C)C)NC(=O)[C@@H](NC(=O)[C@@H](NC(=O)[C@H](CC(C)C)NC(=O)[C@@H]1CCCN1C(=O)[C@@H](NC(=O)[C@H](CCC(N)=O)NC(=O)[C@H](CO)NC(=O)[C@H](CCCCN)NC(=O)[C@H](CCC(=O)O)NC(=O)[C@H](CO)NC(=O)[C@@H](NC(=O)[C@H](CC[S+](C)[O-])NC(=O)[C@H](Cc1ccccc1)N(C)C(=O)CNC(=O)[C@@H](C)NC(=O)[C@@H](N)Cc1ccc(O)cc1)[C@@H](C)O)[C@@H](C)O)C(C)C)[C@@H](C)O)C(=O)N[C@H](C(=O)N[C@@H](CCCCN)C(=O)N[C@@H](CC(N)=O)C(=O)N[C@@H](C)C(=O)N[C@@H](Cc1ccc(O)cc1)C(=O)N[C@@H](CCCCN)C(=O)N[C@@H](CCCCN)C(=O)NCC(=O)N[C@@H](CCC(=O)O)C(=O)O)[C@@H](C)CC (some centres undefined) |  |  |  |  |  |  | 0.21 | 0.42 | 0.061 | 0.47
BETA-ENDORPHIN [listing 2 of 2 here] |  |  |  |  |  |  | 0.2 | 0.45 | 0.077 | 0.47
